Consider three compounds from ChEMBL document CHEMBL1914406, “Inhibitory effect of novel 5-O-acyl juglones on mammalian DNA polymerase activity, cancer cell growth and inflammatory response” (Bioorg Med Chem, 2011).

One series has as its system Nucleic Acid. The series is described as follows: Binding affinity to DNA assessed as thermal transition of DNA relative to control. The series is classed as nucleic-acid assay.
Series [1] relates to RAW264.7. The series is described as follows: Cytotoxicity against mouse RAW264.7 cells at 5 uM. The series is classed as cell-based. The following applies: raw264.7, 5 µM.
The nature of series [2]: Cytotoxicity against mouse RAW264.7 cells. The series is classed as cell-based. The following applies: read-out: LD50 (the source's name).
For the next series, the system named is Mus musculus. As to the kind of experiment: Antiinflammatory activity in mouse assessed as inhibition of TPA-induced mouse ear edema at 500 ug/ear administered 30 mins before TPA challenge measured after 7 hrs relative to untreated control. It is filed as functional, organism-based. An outline of the steps:
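Compound (500 µg) applied to one mouse ear; 30 min later TPA (0.5 µg) applied to both ears. Edema scored after 7 h and expressed as percentage of edema. Mean ± SE, n = 6.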

The target in series [3] is T1, DNA polymerase lambda (Homo sapiens) (UniProt Q9UGP5).
T1 sequence (whole entry): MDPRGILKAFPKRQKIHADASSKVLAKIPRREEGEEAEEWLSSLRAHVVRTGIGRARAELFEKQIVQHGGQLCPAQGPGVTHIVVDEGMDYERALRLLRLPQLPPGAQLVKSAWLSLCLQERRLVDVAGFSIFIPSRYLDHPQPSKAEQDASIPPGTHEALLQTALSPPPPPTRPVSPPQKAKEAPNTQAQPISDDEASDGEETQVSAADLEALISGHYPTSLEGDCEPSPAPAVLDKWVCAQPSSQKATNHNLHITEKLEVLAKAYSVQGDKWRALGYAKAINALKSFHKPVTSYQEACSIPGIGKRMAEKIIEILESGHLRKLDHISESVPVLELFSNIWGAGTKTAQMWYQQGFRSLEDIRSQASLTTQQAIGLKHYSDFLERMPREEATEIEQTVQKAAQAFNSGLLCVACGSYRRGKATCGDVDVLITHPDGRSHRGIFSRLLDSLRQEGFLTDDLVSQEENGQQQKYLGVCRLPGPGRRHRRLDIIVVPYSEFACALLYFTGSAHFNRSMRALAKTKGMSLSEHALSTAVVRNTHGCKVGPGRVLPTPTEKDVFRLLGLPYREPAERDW
The series is described as follows: Inhibition of recombinant His-tagged human DNA polymerase lambda using poly(dA)/oligo(dT)18 (A/T = 2/1) and dTTP as the DNA template-primer and nucleotide substrate at 10 uM after 60 mins. The method, boiled down: (§1)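 Compound in DMSO, sonicated 30 s. Premixed 0 °C, 10 min with enzyme (0.05 units) in 50 mM Tris-HCl pH 7.5, 1 mM DTT, 50% glycerol, 0.1 mM EDTA, then added to standard reaction mixture. Template-primers: poly(dA)/oligo(dT)18 (2/1) for pols, oligo(dT)18 for TdT, poly(rA)/oligo(dT)18 for HIV-1 RT, with [3H]dTTP. 60 min at 37 °C (Taq 74 °C). Activity relative to no-inhibitor control; mean ± SE of three experiments.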

The species named for series [4] is Bos taurus. The series is described as follows: Inhibition of calf DNA polymerase alpha using poly(dA)/oligo(dT)18 (A/T = 2/1) and dTTP as the DNA template-primer and nucleotide substrate at 10 uM after 60 mins. An outline of the steps:
as §1

For series [5], the species on record is Homo sapiens. As to the kind of experiment: Inhibition of histidine-tagged human DNA polymerase gamma using poly(dA)/oligo(dT)18 (A/T = 2/1) and dTTP as the DNA template-primer and nucleotide substrate at 10 uM after 60 mins. An outline of the steps: as §1
Series [6] concerns the target T2, DNA polymerase kappa (Homo sapiens) (UniProt Q9UBT6).
T2 sequence (whole entry): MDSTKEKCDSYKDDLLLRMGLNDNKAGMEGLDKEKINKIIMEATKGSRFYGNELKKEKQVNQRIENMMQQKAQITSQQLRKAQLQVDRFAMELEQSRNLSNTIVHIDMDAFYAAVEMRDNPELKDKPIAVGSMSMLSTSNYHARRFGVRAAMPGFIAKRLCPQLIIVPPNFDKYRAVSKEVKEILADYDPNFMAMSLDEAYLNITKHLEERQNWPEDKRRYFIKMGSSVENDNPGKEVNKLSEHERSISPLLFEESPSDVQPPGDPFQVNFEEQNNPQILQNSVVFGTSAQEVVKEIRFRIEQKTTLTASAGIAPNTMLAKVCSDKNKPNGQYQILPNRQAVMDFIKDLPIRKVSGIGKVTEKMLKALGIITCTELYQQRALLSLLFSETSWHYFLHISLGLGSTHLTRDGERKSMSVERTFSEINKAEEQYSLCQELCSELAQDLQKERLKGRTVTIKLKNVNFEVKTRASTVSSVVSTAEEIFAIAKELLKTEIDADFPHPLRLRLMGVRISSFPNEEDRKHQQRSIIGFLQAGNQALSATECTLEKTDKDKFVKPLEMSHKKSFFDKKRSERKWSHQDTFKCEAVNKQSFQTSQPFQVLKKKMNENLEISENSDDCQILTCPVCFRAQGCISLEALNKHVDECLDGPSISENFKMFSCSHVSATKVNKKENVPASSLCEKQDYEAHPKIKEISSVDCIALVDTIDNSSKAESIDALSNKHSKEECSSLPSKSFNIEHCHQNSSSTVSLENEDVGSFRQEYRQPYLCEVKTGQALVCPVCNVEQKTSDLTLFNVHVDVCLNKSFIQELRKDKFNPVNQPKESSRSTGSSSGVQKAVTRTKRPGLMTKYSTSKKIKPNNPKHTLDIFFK
The series is described as follows: Inhibition of C-terminal His6-tagged human DNA polymerase kappa (amino acids 1 to 560) using poly(dA)/oligo(dT)18 (A/T = 2/1) and dTTP as the DNA template-primer and nucleotide substrate at 10 uM after 60 mins.

For series [7], the species on record is Bos taurus. The series is described as follows: Inhibition of calf DNA polymerase alpha using bovine deoxyribonuclease 1-treated DNA and dNTP as the DNA template-primer and nucleotide substrate at 10 uM after 60 mins.
For series [8], the species on record is Homo sapiens. As to the kind of experiment: Inhibition of histidine-tagged human DNA polymerase gamma using bovine deoxyribonuclease 1-treated DNA and dNTP as the DNA template-primer and nucleotide substrate at 10 uM after 60 mins.
Series [9] concerns the target T2, DNA polymerase kappa (Homo sapiens). The series is described as follows: Inhibition of C-terminal His6-tagged human DNA polymerase kappa (amino acids 1 to 560) using bovine deoxyribonuclease 1-treated DNA and dNTP as the DNA template-primer and nucleotide substrate at 10 uM after 60 mins.
The target in series [10] is T1, DNA polymerase lambda (Homo sapiens). As to the kind of experiment: Inhibition of recombinant His-tagged human DNA polymerase lambda using bovine deoxyribonuclease 1-treated DNA and dNTP as the DNA template-primer and nucleotide substrate at 10 uM after 60 mins.
The subject of another series is HCT-116. The series is described as follows: Cytotoxicity against human HCT116 cells at 100 uM by WST-1 assay. The series is classed as functional, cell-based. The method, boiled down:
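HCT116 colon carcinoma cells (ATCC) grown in McCoy's 5A with 10% FBS, penicillin and streptomycin, 37 °C, 5% CO2. Plated at 1 × 10⁴ cells/well together with compound, which was diluted from a 10 mM DMSO stock into medium (final 0.5% DMSO). Incubated 24 h. Viability read by WST-1, expressed relative to untreated cells.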
On the technique in general: Tetrazolium dyes change colour on reduction, which living cells bring about.

The test system of series [11] is RAW264.7. The series is described as follows: Antiinflammatory activity in mouse RAW264.7 cells assessed as inhibition of LPS-induced TNFalpha secretion at 5 uM treated 30 mins before LPS challenge measured after 24 hrs by ELISA. It is filed as functional, cell-based. An outline of the steps: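 RAW264.7 cells in MEM with 4.5 g/L glucose, 10% FCS, 5 mM L-glutamine, at 37 °C in 5% CO2. Seeded at 5 × 10⁴ cells/well and grown 24 h. Compound (final 1 and 5 µM) given 30 min before 100 ng/mL LPS. After 24 h, TNF-α in the medium measured by ELISA, relative to the no-compound value (100%). Mean ± SE, n = 4.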

Activity calls are given as the source filed them. No cut-off for these calls is given here.

As for `CCCCC/C=C\C/C=C\CCCCCCCC(=O)Oc1cccc2c1C(=O)C=CC2=O`, the result with Nucleic Acid was inactive. Also, the Activity result in the series on RAW264.7 [1] is “Non-toxic”. In addition, the CC50 in series [2] was above 10 µM. In the series on Mus musculus, the outcome was Active. For the same compound, the inhibition entry (in [3]; in the series filed under Bos taurus [4]; in the series listed under Homo sapiens [5]; in series [6]; in the series filed under Bos taurus [7]; in the series listed under Homo sapiens [8]) was “Active” throughout. In addition, the inhibition entry in series [9] and in series [10] was “Active” in each case.
Consider `CCC(=O)Oc1cccc2c1C(=O)C=CC2=O`, for which the result in the series on Nucleic Acid was inactive. The Activity entry in the series on RAW264.7 [1] is on record as “Non-toxic”. For the same compound, the CC50 in series [2] was above 10 µM. Moreover, the outcome in the series with Mus musculus was Active. The inhibition entry (in series [3]; in the series filed under Bos taurus [4]; in the series listed under Homo sapiens [5]; in series [6]; in the series filed under Bos taurus [7]; in the series listed under Homo sapiens [8]) was “Active” each time. For the same compound, the inhibition result in [9] and in series [10] was “Active” in each case.
Turning to `O=C1C=CC(=O)c2c(O)cccc21` [JUGLONE], the outcome with HCT-116, in the series on RAW264.7 [11] and with Mus musculus was Active. Moreover, the Activity entry with RAW264.7 [1] is reported as “Non-toxic”. Besides, the inhibition result (in series [3]; in the series filed under Bos taurus [4]; in the series listed under Homo sapiens [5]; in series [6]; in the series listed under Bos taurus [7]; in the series listed under Homo sapiens [8]) was “Active” in each case. Also, the inhibition entry in series [9] and in [10] was “Active” in each case.
